The target of experiment [1] is T1, Sodium-dependent dopamine transporter (Rattus norvegicus, UniProt P23977). The experiment can be described thus: Affinity at rat dopamine transporter using [125I]RTI-55 displacement. In short, it runs like this: (§1)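 Binding was measured by competition against [125I]RTI-55 at DAT and SERT, and affinities were reported as Ki values. The selectivity ratio is SERT Ki divided by DAT Ki. Other conditions follow a cited earlier method.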

Experiment [2] has as its target T1, Sodium-dependent dopamine transporter. The experiment in a line: Inhibition of [3H]dopamine uptake via rat dopamine transporter.
Experiment [3] concerns the target Norepinephrine transporter (Rattus norvegicus, UniProt Q9WTR4). The experiment can be described thus: Inhibition of [3H]norepinephrine uptake at the rat norepinephrine transporter.
In experiment [4] the target is T2, Sodium-dependent serotonin transporter (Rattus norvegicus, UniProt P31652). The experiment in a line: Affinity at rat serotonin transporter using [125I]RTI-55 displacement. In short, it runs like this:
as §1

The target of experiment [5] is T2, Sodium-dependent serotonin transporter. The experiment in a line: Inhibition of [3H]5-HT uptake at the rat serotonin transporter.
Experiment [6] addresses Monoamine transporters; serotonin & dopamine (Rattus norvegicus) (UniProt P31652+P23977). The experiment can be described thus: Ratio between affinities at the rat dopamine and serotonin transporters. The experiment is classed as protein assay. In short, it runs like this: as §1
A short description of experiment [7]: Ratio between the inhibition of serotonin and dopamine uptake.
Experiment [8] in a line: Ratio between the inhibition of norepinephrine and dopamine uptake.

Molecules are shown by their SMILES.

The Ki is the equilibrium dissociation constant of an inhibitor or competing ligand from its target. Higher therefore signals a looser hold on the target.

T2 sequence (P31652 whole entry): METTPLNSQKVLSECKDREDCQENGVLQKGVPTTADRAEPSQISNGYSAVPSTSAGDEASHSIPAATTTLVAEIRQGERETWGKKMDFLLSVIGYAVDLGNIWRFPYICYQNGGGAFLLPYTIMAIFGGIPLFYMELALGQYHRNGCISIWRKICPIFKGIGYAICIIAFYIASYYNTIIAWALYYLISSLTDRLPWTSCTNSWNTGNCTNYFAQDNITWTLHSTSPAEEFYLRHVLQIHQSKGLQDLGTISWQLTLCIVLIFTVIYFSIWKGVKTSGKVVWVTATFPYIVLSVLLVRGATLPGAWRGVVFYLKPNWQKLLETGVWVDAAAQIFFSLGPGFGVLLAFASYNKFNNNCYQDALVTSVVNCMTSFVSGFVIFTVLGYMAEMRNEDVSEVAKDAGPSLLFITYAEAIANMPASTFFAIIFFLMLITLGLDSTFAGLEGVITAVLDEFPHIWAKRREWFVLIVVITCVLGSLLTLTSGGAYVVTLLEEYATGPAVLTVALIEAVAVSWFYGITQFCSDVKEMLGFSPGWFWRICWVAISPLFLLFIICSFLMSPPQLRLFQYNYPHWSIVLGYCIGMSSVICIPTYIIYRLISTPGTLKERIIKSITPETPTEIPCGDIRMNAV
Sequence of Norepinephrine transporter (Q9WTR4 whole entry): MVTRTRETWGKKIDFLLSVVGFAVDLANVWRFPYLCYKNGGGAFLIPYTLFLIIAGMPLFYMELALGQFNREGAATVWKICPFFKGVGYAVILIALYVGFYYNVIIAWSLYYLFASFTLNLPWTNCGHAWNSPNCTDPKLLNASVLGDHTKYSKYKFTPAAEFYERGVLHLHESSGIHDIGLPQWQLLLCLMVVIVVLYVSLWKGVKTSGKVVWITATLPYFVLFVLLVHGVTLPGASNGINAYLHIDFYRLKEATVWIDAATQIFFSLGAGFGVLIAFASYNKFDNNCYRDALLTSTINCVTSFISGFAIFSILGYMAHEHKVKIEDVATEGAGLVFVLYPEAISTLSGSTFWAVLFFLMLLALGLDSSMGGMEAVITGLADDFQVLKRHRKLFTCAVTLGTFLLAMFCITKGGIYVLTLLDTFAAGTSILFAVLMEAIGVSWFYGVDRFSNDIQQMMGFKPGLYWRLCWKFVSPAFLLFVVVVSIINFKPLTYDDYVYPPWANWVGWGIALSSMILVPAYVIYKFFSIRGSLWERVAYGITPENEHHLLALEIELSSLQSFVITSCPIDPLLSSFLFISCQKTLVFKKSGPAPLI
T1 sequence (P23977 whole entry): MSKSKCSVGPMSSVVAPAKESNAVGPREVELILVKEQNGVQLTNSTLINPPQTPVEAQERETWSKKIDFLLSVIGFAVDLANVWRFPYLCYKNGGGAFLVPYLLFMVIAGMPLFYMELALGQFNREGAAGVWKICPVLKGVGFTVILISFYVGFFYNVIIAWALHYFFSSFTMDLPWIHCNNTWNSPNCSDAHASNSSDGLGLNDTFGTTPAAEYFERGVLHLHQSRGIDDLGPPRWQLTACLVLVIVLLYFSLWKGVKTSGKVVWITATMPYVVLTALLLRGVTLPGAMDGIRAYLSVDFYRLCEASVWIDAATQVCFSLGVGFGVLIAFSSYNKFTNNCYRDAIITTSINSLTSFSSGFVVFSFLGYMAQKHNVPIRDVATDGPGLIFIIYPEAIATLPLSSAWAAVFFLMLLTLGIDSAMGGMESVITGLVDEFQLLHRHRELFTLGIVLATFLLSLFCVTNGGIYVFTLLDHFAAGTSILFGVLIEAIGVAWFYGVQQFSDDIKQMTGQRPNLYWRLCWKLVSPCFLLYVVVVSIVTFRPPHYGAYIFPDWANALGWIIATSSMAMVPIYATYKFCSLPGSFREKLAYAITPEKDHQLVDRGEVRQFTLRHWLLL
Sequence of Monoamine transporters; serotonin & dopamine (Rattus norvegicus) (P23977 whole entry, looked up): as the sequence (P23977 whole entry) above
Sequence of Monoamine transporters; serotonin & dopamine (Rattus norvegicus) (P31652 whole entry, looked up): as the sequence (P31652 whole entry) above

With `Fc1ccc(CN2CCC(CCOC(c3ccc(F)cc3)c3ccc(F)cc3)CC2)cc1`, the Ki was determined as 2.3 nM in experiment [1]; 3.8 nM in experiment [2]; 639 nM in experiment [3]; 245 nM in experiment [4]; 601 nM in experiment [5]. In addition, the Ratio in experiment [6] is 107.
In the case of `COc1ccc(CN2CCC(CCOC(c3ccc(F)cc3)c3ccc(F)cc3)CC2)cc1`, the results for the Ki in experiment [1] and in experiment [4] were 7.9 nM and 266 nM, respectively. Besides, the Ratio in experiment [6] worked out at 34.
Take `Fc1ccc(C(OCCC2CCN(Cc3ccc(I)cc3)CC2)c2ccc(F)cc2)cc1`: the inhibitory constant (Ki) is 2.1 nM in experiment [1]; 13.6 nM in experiment [2]; 546 nM in experiment [3]; 205 nM in experiment [4]; 1020 nM in experiment [5]. Moreover, in experiment [6], the Ratio is 98.
For the compound `Fc1ccc(C(OCCC2CCN(Cc3ccc(Cl)cc3)CC2)c2ccc(F)cc2)cc1`, the results for the Ki in experiment [1] and in experiment [4] were 1.2 nM and 238 nM, respectively. In addition, the Ratio in experiment [6] stood at 198.
In the same order, the values of `N#Cc1ccc(CN2CCC(CCOC(c3ccccc3)c3ccccc3)CC2)cc1` are 5.7 nM, 2230 nM and 390.
Take `O=[N+]([O-])c1ccc(CN2CCC(CCOC(c3ccc(F)cc3)c3ccc(F)cc3)CC2)cc1`: the Ki was determined as 1.2 nM in experiment [1]; 6.9 nM in experiment [2]; 231 nM in experiment [3]; 387 nM in experiment [4]; 1560 nM in experiment [5]. In addition, in experiment [6], the Ratio was 323.
In the case of `COc1cccc(CN2CCC(CCOC(c3ccc(F)cc3)c3ccc(F)cc3)CC2)c1`, the Ki in experiment [1] worked out at 13.3 nM; in experiment [4], 161 nM. In addition, the Ratio in experiment [6] was 12.
In the same order, the values of `Clc1ccc(CN2CCC(CCOC(c3ccccc3)c3ccccc3)CC2)cc1` are 3.8 nM, 531 nM and 140.
In the same order, the values of `Fc1ccc(C(OCCC2CCN(Cc3ccc(Br)cc3)CC2)c2ccc(F)cc2)cc1` are 1.1 nM, 199 nM and 181.
Take `O=[N+]([O-])c1ccc(CN2CCC(CCOC(c3ccccc3)c3ccccc3)CC2)cc1`: the Ki is 2.5 nM in experiment [1]; 2.7 nM in experiment [2]; 208 nM in experiment [3]; 2150 nM in experiment [4]; 3580 nM in experiment [5]. Besides, in experiment [6], the Ratio is 859.
Turning to `Ic1ccc(CN2CCC(CCOC(c3ccccc3)c3ccccc3)CC2)cc1`, the Ki in experiment [1] turned out to be 7.2 nM; in experiment [2], 5.1 nM; in experiment [3], 479 nM; in experiment [4], 457 nM; in experiment [5] it was 2570 nM. For the same compound, the Ratio in experiment [6] is 63; in experiment [7], 500; in experiment [8], 93.
Take `N#Cc1ccc(CN2CCC(CCOC(c3ccc(F)cc3)c3ccc(F)cc3)CC2)cc1`: the Ki in experiment [1] was determined as 1.2 nM; in experiment [4], 606 nM. For the same compound, the Ratio in experiment [6] was 505.
In the same order, the values of `COc1ccccc1CN1CCC(CCOC(c2ccc(F)cc2)c2ccc(F)cc2)CC1` are 63 nM, 248 nM and 4.
In the same order, the values of `Fc1ccc(CN2CCC(CCOC(c3ccccc3)c3ccccc3)CC2)cc1` are 5.1 nM, 902 nM and 177.
In the same order, the values of `FC(F)(F)c1ccc(CN2CCC(CCOC(c3ccccc3)c3ccccc3)CC2)cc1` are 3.5 nM, 2270 nM and 648.
Regarding `Fc1ccc(C(OCCC2CCN(Cc3cccc4ccccc34)CC2)c2ccc(F)cc2)cc1`, the Ki in experiment [1] came out at 16 nM; in experiment [4], 370 nM. The Ratio in experiment [6] was determined as 23.
As for `Fc1ccc(C(OCCC2CCN(Cc3ccc4ccccc4c3)CC2)c2ccc(F)cc2)cc1`, the Ki in experiment [1] was 0.7 nM; in experiment [2] it was 7.2 nM; in experiment [3] it was 93 nM; in experiment [4], 88 nM; in experiment [5], 227 nM.
Turning to `Fc1ccc(C(OCCC2CCN(Cc3ccc(C(F)(F)F)cc3)CC2)c2ccc(F)cc2)cc1`, the Ki in experiment [1] was determined as 1.1 nM; in experiment [4] it was 442 nM. Moreover, the Ratio in experiment [6] was found to be 402.
As for `Cc1ccc(CN2CCC(CCOC(c3ccc(F)cc3)c3ccc(F)cc3)CC2)cc1`, the Ki in experiment [1] amounted to 5.7 nM; in experiment [4], 239 nM. For the same compound, the Ratio in experiment [6] came out at 42.
Take `Brc1ccc(CN2CCC(CCOC(c3ccccc3)c3ccccc3)CC2)cc1`: the Ki in experiment [1] stood at 6.4 nM; in experiment [2], 5.3 nM; in experiment [3], 534 nM; in experiment [4], 988 nM; in experiment [5], 1320 nM. For the same compound, the Ratio in experiment [6] is 154.
Take `Fc1ccc(C(OCCC2CCN(Cc3ccccc3)CC2)c2ccc(F)cc2)cc1`: the Ki came to 9.9 nM in experiment [1] and 171 nM in experiment [4]. Also, the Ratio in experiment [6] stood at 17.

These data come from ChEMBL document CHEMBL1136761 (J Med Chem, 2003).
